57 sequences from the array DNA melting data of Ke et al. (doi:10.1101/2024.01.08.574731) can be followed below.

Data set [1] in a line: folding enthalpy; higher = less favourable; fluorescence melt of hairpins on a sequencing array, two-state fit. The following applies: sodium 0.088 M. The gist of the method: (§1)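 In 50 mM Na-HEPES pH 8.0 containing 25 mM NaCl, hairpins from the library on a sequenced MiSeq flow cell were imaged for Cy3 fluorescence at 2.5 °C steps up to 60 °C, with Cy3 and quencher oligos annealed. After normalisation to pre-quench Cy3 and to control constructs, two-state fits with bootstrapping gave melting temperature and folding enthalpy. Four replicates were combined by inverse-variance weighting, and fitted temperatures were shifted up by 9.35 °C to match UV melts.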

The nature of data set [2]: melting temperature; fluorescence melt of hairpins on a sequencing array, two-state fit, raised by 9.35 °C to match UV melts. The conditions noted are these: sodium 0.088 M. A digest of the protocol:
as §1

Take GCGTACGAAAGTAGTCGC ((((((....)))..))): the folding enthalpy in data set [1] was -25.1 kcal/mol. Moreover, the Tm in data set [2] amounted to 45.3 °C.
The corresponding values for GCGTACGAAAGTATTCGC ((((((....)))..))) are -25.5 kcal/mol and 40.7 °C.
The corresponding values for GCGTACGCACGC ((((....)))) are -17.1 kcal/mol and 56.9 °C.
Take GCGTACGGAAACGTATGC ((.((((....)))).)): the folding enthalpy in data set [1] was -40.1 kcal/mol. Further, the Tm in data set [2] is 55.9 °C.
The corresponding values for GCGTACTACGC ((((...)))) are -24.6 kcal/mol and 55.2 °C.
The corresponding values for GCGTAGAAACGC ((((....)))) are -18.6 kcal/mol and 48 °C.
The corresponding values for GCGTAGCAACGC ((((....)))) are -9.68 kcal/mol and 61.4 °C.
GCGTAGCGAAAGCACCGC (((..((....))..))): the folding enthalpy in data set [1] is -10.6 kcal/mol. For the same sequence, the Tm in data set [2] was found to be 47.8 °C.
Turning to GCGTAGCGAAAGCGGCGC (((..((....))..))), in data set [1], the folding enthalpy is -22.4 kcal/mol. Also, the Tm in data set [2] was found to be 69.1 °C.
The corresponding values for GCGTAGCGAAAGCTAGGC ((.((((....)))).)) are -20.9 kcal/mol and 59.6 °C.
Take GCGTAGCGAAAGCTCTGC ((..(((....)))..)): in data set [1], the folding enthalpy is -7.19 kcal/mol. Moreover, the Tm in data set [2] is 43.8 °C.
The corresponding values for GCGTAGCGAAAGCTGAGC ((..(((....)))..)) are -16 kcal/mol and 54.4 °C.
With GCGTAGCGAAAGCTTAGC ((..(((....)))..)), the folding enthalpy in data set [1] is -14.6 kcal/mol. Moreover, in data set [2], the Tm worked out at 51.5 °C.
The corresponding values for GCGTAGGCACGC ((((....)))) are -14.1 kcal/mol and 60.8 °C.
The corresponding values for GCGTAGTCGAAAGACCGC (((..(((....)))))) are -28.9 kcal/mol and 52 °C.
The corresponding values for GCGTATCGAAAGATTCGC (((.(((....))).))) are -42.7 kcal/mol and 53.9 °C.
As for GCGTATCGACGC ((((....)))), the folding enthalpy in data set [1] was -18.9 kcal/mol. The Tm in data set [2] turned out to be 52.6 °C.
The corresponding values for GCGTATCTACGC ((((....)))) are -24.4 kcal/mol and 56.9 °C.
The corresponding values for GCGTATGCACGC ((((....)))) are -13.3 kcal/mol and 54.3 °C.
The corresponding values for GCGTATGGAAACATACGC (((((((....))))))) are -37.7 kcal/mol and 68.2 °C.
Take GCGTATTTACGC ((((....)))): the folding enthalpy in data set [1] was -26.7 kcal/mol. Moreover, the Tm in data set [2] worked out at 54.5 °C.
The corresponding values for GCGTCAAAACGC ((((....)))) are -21.2 kcal/mol and 51.6 °C.
For GCGTCACCGAAAGGTCGC (((..(((....)))))), the folding enthalpy in data set [1] is -25.2 kcal/mol. Besides, in data set [2], the Tm stood at 51.2 °C.
The corresponding values for GCGTCACTACGC ((((....)))) are -25.3 kcal/mol and 52.8 °C.
The corresponding values for GCGTCAGACGC ((((...)))) are -22.7 kcal/mol and 52.3 °C.
As for GCGTCAGGAAACCAACGC ((((..(....)..)))), in data set [1], the folding enthalpy is -25.1 kcal/mol. Besides, the Tm in data set [2] was 40.3 °C.
The corresponding values for GCGTCAGGAAACTAACGC ((((.((....)).)))) are -28.1 kcal/mol and 44.7 °C.
The corresponding values for GCGTCATAACGC ((((....)))) are -23.4 kcal/mol and 53.3 °C.
For GCGTCATTACGC ((((....)))), in data set [1], the folding enthalpy is -22.9 kcal/mol. Further, in data set [2], the Tm came to 55 °C.
The corresponding values for GCGTCCAACGC ((((...)))) are -19.9 kcal/mol and 53.6 °C.
For GCGTCCCAACGC ((((....)))), the folding enthalpy in data set [1] is -23.5 kcal/mol. For the same sequence, in data set [2], the Tm was determined as 55.1 °C.
The corresponding values for GCGTCCCGAAAGGGCCGC (((.(((....))).))) are -23.7 kcal/mol and 64.8 °C.
The corresponding values for GCGTCCGAAAGGAAACGC ((((((....)))..))) are -34.1 kcal/mol and 54.4 °C.
The corresponding values for GCGTCCGAAAGGAAGCGC ((((((....)))..))) are -29.7 kcal/mol and 67.4 °C.
In the case of GCGTCCGAAAGGACACGC ((((((....)))..))), the folding enthalpy in data set [1] was -14.6 kcal/mol. In addition, the Tm in data set [2] was determined as 60 °C.
In the case of GCGTCCGAAAGGACCGC ((((((....))).))), the folding enthalpy in data set [1] was -19.6 kcal/mol. For the same sequence, the Tm in data set [2] came out at 66.7 °C.
The corresponding values for GCGTCCGAAAGGAGACGC ((((((....)))..))) are -31.4 kcal/mol and 57.6 °C.
The corresponding values for GCGTCCGAAAGGAGCCGC ((((((....)))..))) are -16.9 kcal/mol and 50.1 °C.
The corresponding values for GCGTCCGGAAACGGATGC ((.((((....)))).)) are -37.3 kcal/mol and 65.1 °C.
As to GCGTCGAACGC ((((...)))), in data set [1], the folding enthalpy is -18.2 kcal/mol. Further, in data set [2], the Tm is 50.3 °C.
The corresponding values for GCGTCGCGAAAGCCCCGC (((..((....))..))) are -19.7 kcal/mol and 43.6 °C.
The corresponding values for GCGTCGCGAAAGCCTCGC (((..((....))..))) are -21.7 kcal/mol and 50.8 °C.
Regarding GCGTCGCGAAAGCGGTGC ((..(((....)))..)), the folding enthalpy in data set [1] was -18.1 kcal/mol. In addition, in data set [2], the Tm was 58.9 °C.
The corresponding values for GCGTCGCGAAAGCGTGGC ((..(((....)))..)) are -14.9 kcal/mol and 49.8 °C.
The corresponding values for GCGTCGCGAAAGCTAGGC ((.(.((....)).).)) are -20.9 kcal/mol and 36.8 °C.
The corresponding values for GCGTCGCGAAAGCTATGC ((.(.((....)).).)) are -20.1 kcal/mol and 45 °C.
Take GCGTCGGGAAACCGACAC (.(((((....))))).): in data set [1], the folding enthalpy was -11.2 kcal/mol. Besides, the Tm in data set [2] was determined as 48.1 °C.
The corresponding values for GCGTCGGGAAACTGGCGC (((.(.(....).).))) are -37.1 kcal/mol and 53.2 °C.
The corresponding values for GCGTCGTCGAAAGACCGC (((..(((....)))))) are -19.3 kcal/mol and 50.3 °C.
The corresponding values for GCGTCTAGACGC ((((....)))) are -31 kcal/mol and 58.6 °C.
With GCGTCTCGAAAGAGTCGC (((.(((....))).))), the folding enthalpy in data set [1] is -38.1 kcal/mol. The Tm in data set [2] came out at 58.1 °C.
The corresponding values for GCGTCTCTACGC ((((....)))) are -24.4 kcal/mol and 52.9 °C.
In the case of GCGTCTGCACGC ((((....)))), in data set [1], the folding enthalpy was -17.6 kcal/mol. Further, the Tm in data set [2] worked out at 52.5 °C.
Take GCGTCTGGAAACAGGTGC ((..(((....)))..)): the folding enthalpy in data set [1] was -28.3 kcal/mol. In addition, the Tm in data set [2] worked out at 41.8 °C.
The corresponding values for GCGTCTTACGC ((((...)))) are -21.1 kcal/mol and 62.5 °C.
The corresponding values for GCGTCTTGACGC ((((....)))) are -34.4 kcal/mol and 69.1 °C.
The corresponding values for GCGTGAACACGC ((((....)))) are -20.9 kcal/mol and 68 °C.
